# Assay results from the RNAGym collection of RNA variant scans (doi:10.1126/science.aae0568).
# Fewer inactive variants are shown than the library holds.
# B1: tRNA (parent)
# chain: GUUCCGUUGGCGUAAUGGUAACGCGUCUCCCUCCUAAGGAGAAGACUGCGGGUUCGAGUCCCGUACGGAACG
# Variants of: B1
# Assay: yeast fitness relative to wild type (ratio to wild type); higher = fitter; tRNA-Arg(CCU), competitive growth, 37 C, YPD
# Procedure, shortened: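 Variants of the tRNA-Arg(CCU) gene were chemically synthesised with a 3% per-site mutation rate across 69 sites and placed at the native genomic locus in Saccharomyces cerevisiae. Six parallel replicates of the pooled strains were competed in YPD at 37°C for 24 hours, and gene amplicons from the start and end populations were read by 100-nucleotide paired-end sequencing. Darwinian fitness relative to wild type was derived from changes in genotype frequencies. Genotypes required ≥ 100 starting reads, and estimates < 0.5 were set to 0.5.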
row,Variant,yeast fitness
1,C5G A40C U59A,≤ 0.5
2,C5G C22G C55U,≤ 0.5
3,C5G C24U C31A,≤ 0.5
4,C5G A37G G41C,≤ 0.5
5,C5G A42C G48A,0.587
6,C5G C11U U19C G41C,0.536
7,C5G A43U G48C,0.602
8,C5G C11G C34U C55U G67C,≤ 0.5
9,C5G A40G U54A,0.579
10,C5G C11A C22G A36U G63A,≤ 0.5
11,C5G C24U C33U C46A,≤ 0.5
12,C5G C27U C62U,0.626
13,C5G A40U G58C,0.732
14,C5G C11A,0.609
15,C5G A37G C46G C61A,≤ 0.5
16,C5G A45C A70C,0.725
17,C5G C11G C30U C31U A57G,0.8
18,C5G A57G,0.882
19,C5G A57U,0.735
20,C5G C22U U28G U54C A65G,≤ 0.5
21,C5G A42G U54A,0.639
22,C5G C11U C61G,≤ 0.5
23,C5G A40U G44A C61A,0.567
24,C5G C27G G44C U59A,≤ 0.5

row,Variant,yeast fitness
1,C5G C24G C60G,0.518
2,C5G C22G G56A,0.788
3,C5G A40C G52A C62U,≤ 0.5
4,C5G C22G C55G G63C,0.679
5,C5G C11A A14G G25C U28C C29G,≤ 0.5
6,C5G C11A A15G G18A A42U,≤ 0.5
7,C5G A57G C66A,0.564
8,C5G A40C U53G C60A,≤ 0.5
9,C5G A43C G48C U64C,≤ 0.5
10,C5G C24G A45C A70U,≤ 0.5
11,C5G C27G C30U G51C C55A,≤ 0.5
12,C5G A40U C62U,≤ 0.5
13,C5G C29A G48A A65U,≤ 0.5
14,C5G A37U G67A,≤ 0.5
15,C5G C27U C66U,0.654
16,C5G C11G A14U A15U G56A U59G,≤ 0.5
17,C5G A43U A69U,0.62
18,C5G C22U G50U,0.563
19,C5G C11A A15G G18A C30G U54C,≤ 0.5
20,C5G C11U G25C G52U A70C,≤ 0.5
21,C5G C29A G48A,≤ 0.5
22,C5G A42C G68U,0.593
23,C5G A42G C60G C61G,0.669
24,C5G C11U A42G C49U A70U,0.588

row,Variant,yeast fitness
1,C5G C11U A37U,≤ 0.5
2,C5G C24G C30G C31U U35A A36U,0.755
3,C5G C24U C33U A57U A69U,≤ 0.5
4,C5G C27G C61U,≤ 0.5
5,C5G C22A A43G,0.557
6,C5G C22G,0.652
7,C5G C22A,0.766
8,C5G C22U,0.72
9,C5G C24G C31U C61A,≤ 0.5
10,C5G C11G U35G A42G G56C,≤ 0.5
11,C5G C24G C30G C31U U35A A36U G44A C61U,0.67
12,C5G C11U A37C C49U C60A,0.557
13,C5G A45C C66G,≤ 0.5
14,C5G A40C A70G,0.543
15,C5G C27U C34U G56C,0.646
16,C5G C22U U26C,≤ 0.5
17,C5G C27G,0.81
18,C5G A45G A69U,0.688
19,C5G C27U C29G,≤ 0.5
20,C5G C24G G41C,≤ 0.5
21,C5G C22G C55G A70U,≤ 0.5
22,C5G A37U,0.726
23,C5G C27G C29U C31U A45G C49A C66U,≤ 0.5
24,C5G A69C A70G,0.692

row,Variant,yeast fitness
1,C5G C11U G25A,0.787
2,C5G C11G A70U,≤ 0.5
3,C5G A45C,0.85
4,C5G C27G A45C,≤ 0.5
5,C5G C11U A42G C49U C66U G67A,≤ 0.5
6,C5G A37U C49G,≤ 0.5
7,C5G C27U C46U U54C,≤ 0.5
8,C5G C11U G48C C49A A57C,≤ 0.5
9,C5G A43G A69U,0.762
10,C5G C22A U26C C33G U35A,≤ 0.5
11,C5G C27G G38C G56C,≤ 0.5
12,C5G C24U C61A A70C,≤ 0.5
13,C5G A69G,0.902
14,C5G A69U,0.894
15,C5G A69C,0.932
16,C5G C27G A43G,≤ 0.5
17,C5G C22A A42U G48A C62A,≤ 0.5
18,C5G C11G A14C U35G A45C U47C U64A,≤ 0.5
19,C5G C11U A70C,≤ 0.5
20,C5G A43U A65C,0.557
21,C5G C22A A69C,0.603
22,C5G C11G G12A A37C G50A,0.533
23,C5G C29A,0.604
24,C5G C24U C33U C34U G44A C62G,≤ 0.5

row,Variant,yeast fitness
1,C5G C11G C62U,≤ 0.5
2,C5G A37U A43C A65U,≤ 0.5
3,C5G C11G C24U C62A,0.584
4,C5G C27G C33U G56A,0.527
5,C5G C11U A37C C49U,0.609
6,C5G A42G A70C,0.805
7,C5G C27U G67A,0.524
8,C5G C11U G67C,0.699
9,C5G C24G C61A C62A G68C,0.69
10,C5G C27A C31A A42C,≤ 0.5
11,C5G C27U G63A,≤ 0.5
12,C5G A37G C46G A57G,≤ 0.5
13,C5G C11U G17A A20C C49G,≤ 0.5
14,C5G C27U C31A U35C C55G C66U A70C,≤ 0.5
15,C5G C22A C33G,0.61
16,C5G C22G U28A C31G C55A G68C,0.551
17,C5G C27G A57C,≤ 0.5
18,C5G C27G C34G,≤ 0.5
19,C5G C22A A42C,≤ 0.5
20,C5G C11U A37C U64C,0.609
21,C5G C27U U54C,0.747
22,C5G C11G G44A G50C U54C C61U A69U A70C,≤ 0.5
23,C5G C27U G41C U53C,≤ 0.5
24,C5G C11U A37C C49U C60A C66G,0.685

row,Variant,yeast fitness
1,C5G C27U A36U C60G,≤ 0.5
2,C5G A45C C46U,0.643
3,C5G A45U C61U C66U,≤ 0.5
4,C5G C22G C66U,≤ 0.5
5,C5G C27G A65C A70C,0.552
6,C5G C11U A42G C49U A69C A70G,≤ 0.5
7,C5G C22U A36G A65C,≤ 0.5
8,C5G C29A G56A,0.615
9,C5G C11U A37C A43G G50A,≤ 0.5
10,C5G C24G C29A A43U G68C,≤ 0.5
11,C5G C11G A21C U28G C66U,0.605
12,C5G C22U C27U G41C A57C,0.542
13,C5G C11U A14U A37U A45C,≤ 0.5
14,C5G C27G U28A C30U G48A G58A C66U,≤ 0.5
15,C5G A70G,0.848
16,C5G A42U G67A,0.532
17,C5G C22G U47A A70C,≤ 0.5
18,C5G C24G C30G C31U U35A A36U G44A,0.832
19,C5G C11U C30U A36C G58A G67C,≤ 0.5
20,C5G C11A A20U C29A A37C,≤ 0.5
21,C5G C11A U26C A40U U64C,≤ 0.5
22,C5G C22U G56C,≤ 0.5
23,C5G A42G A69C,0.568
24,C5G A43G,0.746

row,Variant,yeast fitness
1,C5G C11A A21G,0.581
2,C5G C11U A37C A57G,≤ 0.5
3,C5G C27U C61G,≤ 0.5
4,C5G C24U A36C C49A,0.577
5,C5G C22U A57G,≤ 0.5
6,C5G C11G A15U C55A,≤ 0.5
7,C5G A43G G56A C61G C62A,≤ 0.5
8,C5G A42G C61A G63C,≤ 0.5
9,C5G C11G A15U A70U,≤ 0.5
10,C5G C11A A14G G25C C29G A70G,≤ 0.5
11,C5G A37U C46U A69C,≤ 0.5
12,C5G C11G C30U C31U A57G G63A,≤ 0.5
13,C5G C22U C27U A36G A69C,≤ 0.5
14,C5G A65G,1
15,C5G C22G C31A C49G G63C A69U,≤ 0.5
16,C5G C27U G51A C60G A70G,≤ 0.5
17,C5G C24U,0.893
18,C5G A40G A57G,≤ 0.5
19,C5G C27U A43U,0.54
20,C5G C11A A14G G25C C29G C60U,≤ 0.5
21,C5G C11A C29G C33U G50A,≤ 0.5
22,C5G C27U G56A,0.619
23,C5G C11U C60G,≤ 0.5
